Results as given in ChEMBL document CHEMBL1136923, “Highly potent, orally available anti-inflammatory broad-spectrum chemokine inhibitors” (J Med Chem, 2009).

How the values were obtained:
[1] = biological target: C-C chemokine receptor type 2 (Homo sapiens) (UniProt P41597); assay: Antagonist activity at CCR2 in human THP1 cells assessed as inhibition of CCL2-induced chemotaxis after 2 hrs by microtiter format trans-well migration assay; assay type: functional, cell-based; settings: THP-1
Summary of the method: (§1)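 Microtiter trans-well migration assay in Gey's balanced salt solution with 1 mg/mL endotoxin-free BSA, no fetal calf serum. Migration ran 2 h at 37 °C. Compounds dissolved in DMSO and added to both top and bottom compartments, final DMSO 1%.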

[2] = biological target: C-C chemokine receptor type 2 (Homo sapiens) (UniProt P41597); assay: Antagonist activity at CCR2 in human THP1 cells assessed as inhibition of CCL2-induced chemotaxis at 1000 nM after 2 hrs by microtiter format trans-well migration assay; assay type: functional, cell-based; settings: THP-1; summary of the method: as §1
[3] = biological target: C-C chemokine receptor type 2 (Homo sapiens) (UniProt P41597); assay: Antagonist activity at CCR2 in human THP1 cells assessed as inhibition of CCL2-induced chemotaxis at 100 nM after 2 hrs by microtiter format trans-well migration assay; assay type: functional, cell-based; settings: THP-1; summary of the method: as §1
[4] = biological target: C-C chemokine receptor type 2 (Homo sapiens) (UniProt P41597); assay: Antagonist activity at CCR2 in human THP1 cells assessed as inhibition of CCL2-induced chemotaxis at 10 nM after 2 hrs by microtiter format trans-well migration assay; assay type: functional, cell-based; settings: THP-1; summary of the method: as §1
[5] = biological target: C-C chemokine receptor type 2 (Homo sapiens) (UniProt P41597); assay: Antagonist activity at CCR2 in human THP1 cells assessed as inhibition of CCL2-induced chemotaxis at 1 nM after 2 hrs by microtiter format trans-well migration assay; assay type: functional, cell-based; settings: THP-1; summary of the method: as §1
[6] = biological target: C-C chemokine receptor type 2 (Homo sapiens) (UniProt P41597); assay: Antagonist activity at CCR2 in human THP1 cells assessed as inhibition of CCL2-induced chemotaxis at 0.1 nM after 2 hrs by microtiter format trans-well migration assay; assay type: functional, cell-based; settings: THP-1; summary of the method: as §1
[7] = biological target: C-C chemokine receptor type 2 (Homo sapiens) (UniProt P41597); assay: Antagonist activity at CCR2 in human THP1 cells assessed as inhibition of CCL2-induced chemotaxis at 0.01 nM after 2 hrs by microtiter format trans-well migration assay; assay type: functional, cell-based; settings: THP-1; summary of the method: as §1
[8] = test system: Mus musculus; assay: Antiinflammatory activity in sc dosed mouse assessed as inhibition of LPS-induced TNFalpha upregulation measured 2 hrs after LPS challenge; assay type: functional
[9] = test system: Mus musculus; assay: Antiinflammatory activity in sc dosed mouse assessed as inhibition of LPS-induced TNFalpha upregulation measured 2 hrs after LPS challenge relative to control; assay type: functional
Summary of the method: (§2)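 Murine sublethal LPS endotoxemia screen. LPS is injected intraperitoneally and serum TNF-α is measured 2 h later as the end point. Compound is given subcutaneously or orally in a vehicle of 0.6% DMSO plus 1% carboxymethylcellulose (final concentrations) in sterile water. Values are % relative to control.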

[10] = test system: Mus musculus; assay: Antiinflammatory activity in mouse assessed as inhibition of LPS-induced TNFalpha upregulation at 830 pg, sc measured 2 hrs after LPS challenge; assay type: functional; summary of the method: as §2
[11] = test system: Mus musculus; assay: Antiinflammatory activity in po dosed mouse assessed as inhibition of LPS-induced TNFalpha upregulation measured 2 hrs after LPS challenge; assay type: functional
[12] = test system: Mus musculus; assay: Antiinflammatory activity in po dosed mouse assessed as inhibition of LPS-induced TNFalpha upregulation measured 2 hrs after LPS challenge relative to control; assay type: functional; summary of the method: as §2
[13] = test system: Mus musculus; assay: Antiinflammatory activity in mouse assessed as inhibition of LPS-induced TNFalpha upregulation at 0.0216 ug, sc measured 2 hrs after LPS challenge; assay type: functional
Summary of the method: (§3)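 Murine sublethal endotoxemia: LPS given intraperitoneally, with serum TNF-α measured 2 h after the LPS injection as the end point. Compound was given subcutaneously or orally. Vehicle was 0.6% DMSO and 1% carboxymethylcellulose (final concentrations) in sterile water. Effect is reported as % relative to control.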

[14] = test system: Mus musculus; assay: Antiinflammatory activity in mouse assessed as inhibition of LPS-induced TNFalpha upregulation at 0.000216 mg, sc measured 2 hrs after LPS challenge; assay type: functional
Summary of the method: (§4)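 Murine sublethal endotoxemia: LPS given intraperitoneally, serum TNF-α measured 2 h after LPS injection. Compound vehicle 0.6% DMSO plus 1% carboxymethylcellulose (final concentrations) in sterile water.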

[15] = test system: Mus musculus; assay: Antiinflammatory activity in mouse assessed as inhibition of LPS-induced TNFalpha upregulation at 0.00216 mg, sc measured 2 hrs after LPS challenge; assay type: functional; summary of the method: as §3
[16] = test system: Mus musculus; assay: Antiinflammatory activity in mouse assessed as inhibition of LPS-induced TNFalpha upregulation at 0.0216 mg, sc measured 2 hrs after LPS challenge; assay type: functional; summary of the method: as §3
[17] = test system: Mus musculus; assay: Antiinflammatory activity in mouse assessed as inhibition of LPS-induced TNFalpha upregulation at 0.216 mg, sc measured 2 hrs after LPS challenge; assay type: functional; summary of the method: as §3
[18] = test system: Mus musculus; assay: Antiinflammatory activity in mouse assessed as inhibition of LPS-induced TNFalpha upregulation at 624 pg, po measured 2 hrs after LPS challenge; assay type: functional; summary of the method: as §2
[19] = test system: Mus musculus; assay: Antiinflammatory activity in mouse assessed as inhibition of LPS-induced TNFalpha upregulation at 0.00312 ug, po measured 2 hrs after LPS challenge; assay type: functional; summary of the method: as §3
[20] = test system: Mus musculus; assay: Antiinflammatory activity in mouse assessed as inhibition of LPS-induced TNFalpha upregulation at 0.0216 ug, po measured 2 hrs after LPS challenge; assay type: functional; summary of the method: as §3
[21] = test system: Mus musculus; assay: Antiinflammatory activity in mouse assessed as inhibition of LPS-induced TNFalpha upregulation at 0.078 ug, po measured 2 hrs after LPS challenge; assay type: functional; summary of the method: as §3
[22] = test system: Mus musculus; assay: Antiinflammatory activity in mouse assessed as inhibition of LPS-induced TNFalpha upregulation at 0.000216 mg, po measured 2 hrs after LPS challenge; assay type: functional; summary of the method: as §4
[23] = test system: Mus musculus; assay: Antiinflammatory activity in mouse assessed as inhibition of LPS-induced TNFalpha upregulation at 0.000864 mg, po measured 2 hrs after LPS challenge; assay type: functional; summary of the method: as §3
[24] = test system: Mus musculus; assay: Antiinflammatory activity in mouse assessed as inhibition of LPS-induced TNFalpha upregulation at 0.0065 mg, po measured 2 hrs after LPS challenge; assay type: functional; summary of the method: as §3
[25] = test system: Mus musculus; assay: Antiinflammatory activity in mouse assessed as inhibition of LPS-induced TNFalpha upregulation at 0.0216 mg, po measured 2 hrs after LPS challenge; assay type: functional; summary of the method: as §3
[26] = test system: Mus musculus; assay: Antiinflammatory activity in mouse assessed as inhibition of LPS-induced TNFalpha upregulation at 0.065 mg, po measured 2 hrs after LPS challenge; assay type: functional; summary of the method: as §3
[27] = test system: Mus musculus; assay: Antiinflammatory activity in mouse assessed as inhibition of LPS-induced TNFalpha upregulation at 0.216 mg, po measured 2 hrs after LPS challenge; assay type: functional; summary of the method: as §3
[28] = Half life in Sprague-Dawley rat at 1 mg/kg, iv administered as single dose; assay type: ADME, organism-based; design: dose 1 mg/kg, route intravenous; settings: in vivo
Summary of the method: (§5)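 Male Sprague-Dawley rats, three per compound, receive a single intravenous dose in 5% DMSO in 0.9% saline. Food and water are given ad libitum. Plasma is taken at 5, 15, 30, 60, 120, 180, 240 and 480 min. Drug is measured by LC/MS/MS after extraction with 0.1% formic acid in acetonitrile. The curve is back-extrapolated to time zero assuming an initial volume of 0.26 L/kg.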

[29] = Volume of distribution at steady state in Sprague-Dawley rat at 1 mg/kg, iv administered as single dose; assay type: ADME, organism-based; design: dose 1 mg/kg, route intravenous; settings: in vivo, read-out: Vdss; summary of the method: as §5
[30] = test system: Rattus norvegicus; assay: AUC (0 to t) in Sprague-Dawley rat at 1 mg/kg, iv administered as single dose; assay type: ADME, organism-based, Plasma; design: dose 1 mg/kg, route intravenous; settings: in vivo
Summary of the method: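 Male Sprague-Dawley rats, three per compound per route, single dose. IV vehicle 5% DMSO in 0.9% saline; oral gavage vehicle 1% carboxymethylcellulose in 0.9% saline; fed ad libitum. Plasma taken 5–480 min post-dose, extracted with 0.1% formic acid in acetonitrile, quantified by LC/MS/MS (positive mode). AUC(0–t) by linear/log trapezoidal rule; IV curve back-extrapolated assuming initial volume 0.26 L/kg.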

[31] = Fractional bioavailability in Sprague-Dawley rat at 3 mg/kg, po administered as single dose; assay type: ADME, organism-based; settings: in vivo
Summary of the method: (§6)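 Male Sprague-Dawley rats, three per compound, receive a single oral dose by gavage in 1% carboxymethylcellulose in 0.9% saline, with food and water ad libitum. Plasma is sampled from 5 to 480 min and drug is quantified by positive-mode LC/MS/MS after acetonitrile/formic acid extraction. The lower limit of quantitation is about 2 ng/mL. Exposure is AUC(0→t) by the linear/log trapezoidal rule, and F is oral fractional bioavailability.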

[32] = test system: Rattus norvegicus; assay: Plasma concentration in Sprague-Dawley rat at 3 mg/kg, po administered as single dose; assay type: ADME, organism-based; design: dose 3 mg/kg, route oral; settings: in vivo; summary of the method: as §6

Chain of C-C chemokine receptor type 2 (Homo sapiens) (P41597 whole entry, looked up): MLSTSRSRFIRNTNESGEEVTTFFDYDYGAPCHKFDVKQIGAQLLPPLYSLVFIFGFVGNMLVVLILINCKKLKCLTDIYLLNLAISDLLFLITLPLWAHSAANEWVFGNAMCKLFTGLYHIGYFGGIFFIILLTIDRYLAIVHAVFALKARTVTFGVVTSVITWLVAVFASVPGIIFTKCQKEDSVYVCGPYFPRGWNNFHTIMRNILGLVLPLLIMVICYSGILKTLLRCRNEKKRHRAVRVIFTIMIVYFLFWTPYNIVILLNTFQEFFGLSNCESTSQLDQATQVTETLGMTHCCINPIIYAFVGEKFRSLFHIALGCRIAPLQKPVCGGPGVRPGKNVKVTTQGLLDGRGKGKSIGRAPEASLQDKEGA

## O=C1NCCCC[C@H]1NC(=O)C12CC3CC(CC(C3)C1)C2
[1]
  ED50: 0.44 nM
[2]
  inhibition: 100%
[3]
  inhibition: 101%
[4]
  inhibition: 98%
[5]
  inhibition: 46%
[6]
  inhibition: 14%
[7]
  inhibition: 26%

## C=CCC(C)(C)C(=O)N[C@H]1CCCCNC1=O
[1]
  ED50: 1 nM

## CC(C)CCC(C)(C)C(=O)N[C@H]1CCCCNC1=O
[1]
  ED50: 0.08 nM

## CCCC(C)(C)C(=O)N[C@H]1CCCCNC1=O
[1]
  ED50: 0.5 nM

## O=C(CC12CC3CC(CC(C3)C1)C2)N[C@H]1CCCCNC1=O
[1]
  ED50: 0.8 nM

## CCCCCC12CCC(C(=O)N[C@H]3CCCCNC3=O)(CC1)CC2
[1]
  ED50: 7 nM

## O=C1NCCCC[C@@H]1NC(=O)C12CC3CC(CC(C3)C1)C2
[1]
  ED50: 0.09 nM
[2]
  inhibition: 100%
[3]
  inhibition: 98%
[4]
  inhibition: 100%
[5]
  inhibition: 99%
[6]
  inhibition: 11%
[8]
  ED50: 2 µg/kg
[9]
  inhibition (INH): 90%
[10]
  inhibition (INH): -12%
[11]
  ED50: 0.5 µg/kg
[12]
  inhibition (INH): 90%
[13]
  inhibition (INH): 29%
[14]
  inhibition (INH): 56%
[15]
  inhibition (INH): 71%
[16]
  inhibition (INH): 89%
[17]
  inhibition (INH): 89%
[18]
  inhibition (INH): 8%
[19]
  inhibition (INH): 30%
[20]
  inhibition (INH): 60%
[21]
  inhibition (INH): 59%
[22]
  inhibition (INH): 76%
[23]
  inhibition (INH): 78%
[24]
  inhibition (INH): 71%
[25]
  inhibition (INH): 75%
[26]
  inhibition (INH): 83%
[27]
  inhibition (INH): 91%
[28]
  half-life: 16 min
[29]
  Vd: 0.8 L/kg
[30]
  AUC: 477 ng·min/mL
[31]
  bioavailability: < 1%
[32]
  Cp: < 2 ng/mL

## CCCCCCCCCCC(C)C(=O)N[C@H]1CCCCNC1=O (mixture of isomers; form 1)
[1]
  ED50: 3 nM

## CCCCCCCCCCC(C)(C)C(=O)N[C@@H]1CCCCNC1=O
[1]
  ED50: 4.5 nM
[2]
  inhibition: 98.5%
[3]
  inhibition: 101%
[4]
  inhibition: 69%
[5]
  inhibition: 36%
[6]
  inhibition: 20%
[7]
  inhibition: 5%

## CCCCCC1CCC(C(=O)N[C@H]2CCCCNC2=O)CC1 (some centres not stated)
[1]
  ED50: 5 nM
